Active and inactive are the calls of the source. The calls are words filed in the database; no cut-off is given here.
Key:
MCF7 [1] = assay: Antiproliferative activity against human MCF7 cells assessed as cell viability after 48 hrs MTT assay; format: functional, cell-based; conditions: MCF7, 48 h
Method in brief: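 MTT:medium (1:9) added 4 h at 37°C, formazan dissolved in DMSO, absorbance 570 nm. DMSO solvent control; triplicate; IC50 = concentration inhibiting 50% of viability.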

[2] = molecular target: Proteasome Macropain subunit (Homo sapiens) (UniProt P49721); assay: Inhibition of trypsin-like activity 20S proteasome beta subunit 2 of human MCF7 cells using fluorogenic substrate Boc-LRR-AMC at 10 uM after 1 hr by fluorescence analysis relative to control; format: cell-based
Proteasome Macropain subunit (Homo sapiens), sequence (P49721 whole entry): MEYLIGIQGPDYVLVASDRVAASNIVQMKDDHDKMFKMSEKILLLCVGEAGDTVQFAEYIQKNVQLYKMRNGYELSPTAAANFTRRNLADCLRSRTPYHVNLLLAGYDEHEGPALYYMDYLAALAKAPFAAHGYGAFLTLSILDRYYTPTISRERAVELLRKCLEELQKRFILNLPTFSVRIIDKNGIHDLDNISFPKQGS
Method in brief: (§1)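 Screen at 10 µM: MCF-7 lysates (sucrose/HEPES/MgCl2/EDTA buffer, 1 mM DTT) preincubated 10 min in 225 mM Tris pH 7.8, 7.5 mM MgOAc, 7.5 mM MgCl2, 45 mM KCl, 1 mM DTT; compound 1 h at 37 °C, then substrate 1 h at 37 °C; AMC release ex 360/em 460 nm versus DMSO; MG-132 positive control.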

[3] = molecular target: T1, Proteasome Macropain subunit MB1 (Homo sapiens) (UniProt P28074); assay: Inhibition of chymotrypsin-like activity 20S proteasome beta subunit 5 of human MCF7 cells using fluorogenic substrate Suc-LLVY-AMC at 10 uM after 1 hr by fluorescence analysis relative to control; format: cell-based; method in brief: as §1
T1 sequence (whole entry): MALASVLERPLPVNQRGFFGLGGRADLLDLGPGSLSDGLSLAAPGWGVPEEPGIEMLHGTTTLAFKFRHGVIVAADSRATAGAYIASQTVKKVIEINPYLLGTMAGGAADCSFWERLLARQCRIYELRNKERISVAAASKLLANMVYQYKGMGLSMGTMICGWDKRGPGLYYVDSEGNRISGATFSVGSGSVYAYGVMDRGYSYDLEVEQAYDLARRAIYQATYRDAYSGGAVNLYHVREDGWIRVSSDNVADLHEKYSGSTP

[4] = molecular target: T2, Proteasome component C5 (Homo sapiens) (UniProt P20618); assay: Inhibition of caspase-like activity 20S proteasome beta subunit 1 of human MCF7 cells using fluorogenic substrate Z-LLE-AMC at 10 uM after 1 hr by fluorescence analysis relative to control; format: cell-based; method in brief: as §1
T2 sequence (whole entry): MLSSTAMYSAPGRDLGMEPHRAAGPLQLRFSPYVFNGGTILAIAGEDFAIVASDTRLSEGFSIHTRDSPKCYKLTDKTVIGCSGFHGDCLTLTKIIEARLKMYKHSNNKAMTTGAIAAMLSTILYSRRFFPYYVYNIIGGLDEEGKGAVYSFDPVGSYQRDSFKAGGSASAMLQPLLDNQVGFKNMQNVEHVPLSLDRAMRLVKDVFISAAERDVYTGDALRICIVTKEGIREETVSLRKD

MCF7 [5] = assay: Increase in K48-linked polyubiquitinated protein expression in human MCF7 cells at IC50 after 12 hrs by Western blot analysis; format: functional, cell-based
MCF7 [6] = assay: Effect on 20S proteasome beta subunit 5 expression in human MCF7 cells at IC50 after 12 hrs by Western blot analysis; format: functional, cell-based
[7] = molecular target: T3, Proteasome Macropain subunit MB1 (Homo sapiens, UniProt P28074); assay: Inhibition of chymotrypsin-like activity 20S proteasome beta subunit 5 of human MCF7 cells using fluorogenic substrate Suc-LLVY-AMC after 1 hr by fluorescence analysis; format: cell-based
T3 sequence (P28074 whole entry): T1 sequence (whole entry)
Method in brief: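 For IC50, intact MCF-7 cells treated 12 h with compounds, then lysed (sucrose/HEPES/MgCl2/EDTA, 1 mM DTT); extracts in Tris pH 7.8/MgOAc/MgCl2/KCl/DTT mix with substrate 1 h at 37 °C; AMC fluorescence ex 360/em 460 nm, normalized to BCA total protein; DMSO solvent and MG-132 positive controls.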

Row | Compound | IC50 (MCF7 [1]) | inhibition [2] | inhibition [3] | inhibition [4] | Activity (MCF7 [5]) | Activity (MCF7 [6]) | IC50 [7]
1 | COc1cc(NS(=O)(=O)c2ccc(NC3=C(Cl)C(=O)c4ccccc4C3=O)cc2)cc(OC)c1 | 2.2 µM | 22.7% | 20% | 12% |  |  | 
2 | O=C1C(Cl)=C(Nc2ccc(S(=O)(=O)Nc3cccnc3Cl)cc2)C(=O)c2ccccc21 | 4.65 µM | 22.1% | 22.4% | 11.2% |  |  | 
3 | O=C(Nc1ccc(Cl)cc1)c1ccc(NC2=C(Cl)C(=O)c3ccccc3C2=O)cc1 | 4.52 µM | 1.55% | 15.8% | inactive |  |  | 
4 | O=C(Nc1ccc(Cl)cn1)c1ccc(NC2=C(Cl)C(=O)c3ccccc3C2=O)cc1 | 6.19 µM | inactive | 19.4% | 8.55% |  |  | 
5 | CC(C)c1ccccc1NS(=O)(=O)c1ccc(NC2=C(Cl)C(=O)c3ccccc3C2=O)cc1 | 5.38 µM | 17.1% | 20% | 11.5% |  |  | 
6 | Cc1cccnc1NS(=O)(=O)c1ccc(NC2=C(Cl)C(=O)c3ccccc3C2=O)cc1 | 1.91 µM | 13% | 14.8% | 9.01% |  |  | 
7 | O=C1C(Cl)=C(Nc2ccc(S(=O)(=O)Nc3cccc4ccccc34)cc2)C(=O)c2ccccc21 | 3.32 µM | 21.2% | 18.4% | 15.4% |  |  | 
8 | O=C1C(Cl)=C(Nc2ccc(S(=O)(=O)Nc3ccccc3Cl)cc2)C(=O)c2ccccc21 | 2.56 µM | 6.29% | 3.25% | 1.21% |  |  | 
9 | O=C1C(Cl)=C(Nc2ccc(S(=O)(=O)Nc3ccc(Br)cc3)cc2)C(=O)c2ccccc21 | 3.37 µM | 23.8% | 22.2% | 10% |  |  | 
10 | O=C1C(Cl)=C(Nc2ccc(S(=O)(=O)Nc3ccc([N+](=O)[O-])cc3)cc2)C(=O)c2ccccc21 | 2.84 µM | 22.7% | 26% | 14.1% |  |  | 
11 | Cc1ccc(NC(=O)c2ccc(NC3=C(Cl)C(=O)c4ccccc4C3=O)cc2)nc1 | 4.16 µM | inactive | 22% | 7.42% |  |  | 
12 | O=C(Nc1ccncc1)c1ccc(NC2=C(Cl)C(=O)c3ccccc3C2=O)cc1 | 20.8 µM | 2.43% | 8.96% | 7.87% |  |  | 
13 | Cc1csc(NC(=O)c2ccc(NC3=C(Cl)C(=O)c4ccccc4C3=O)cc2)n1 | 2.44 µM | 7.11% | 22.3% | 7.76% |  |  | 
14 | O=C(Nc1cccc2ccccc12)c1ccc(NC2=C(Cl)C(=O)c3ccccc3C2=O)cc1 | 4.8 µM | 4.41% | 16.9% | 16.7% |  |  | 
15 | O=C(Nc1cccc(Cl)c1)c1ccc(NC2=C(Cl)C(=O)c3ccccc3C2=O)cc1 | 16.6 µM | 27.6% | 21.6% | 11.7% |  |  | 
16 | O=C(Nc1cccnc1)c1ccc(NC2=C(Cl)C(=O)c3ccccc3C2=O)cc1 | 6.04 µM | inactive | 16.3% | 1.2% |  |  | 
17 | O=C(Nc1ccccc1)c1ccc(NC2=C(Cl)C(=O)c3ccccc3C2=O)cc1 | 15.4 µM | 3.19% | 4.03% | 10.7% |  |  | 
18 | O=C1C(Cl)=C(Nc2ccc(S(=O)(=O)Nc3ccc(Cl)cn3)cc2)C(=O)c2ccccc21 | 4.43 µM | 35% | 42.3% | 28.9% | Active | inactive | 9.9 µM
